WT yeast gro inh: growth inhibition of WT yeast, mitochondrial fusion screen; mitochondrial fusion phenotypic screen, WT strain; inhibition, % at 10 µM; hit rate 2.1% among 190,000; in the data active = inhibition above about 58%; tested in S. cerevisiae
PMI act satM6P: PMI (human) activation, high substrate; P34949; activation factor at 20 µM; hit rate 0.34% among 190,000; coupled PMI enzyme assay, resazurin fluorescence, 20 min; hits give high values; 1 = untreated enzyme, 0 = substrate-free blank;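 active = activation factor of 2 or more at 20 µM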
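Test system: Human PMI in coupled enzyme assay | Input: 15 ng/mL PMI | Medium: HEPES-buffered pH 7.4 with magnesium and detergent | Compound: One concentration, 20 µM, in 1% DMSO | Incubation: Enzyme reaction with compound 20 min at room temperature | Detection: Diaphorase-driven resazurin-to-resorufin fluorescence, excitation 544, emission 590 nm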
m-calpain inh: calpain II (pig) inhibition; purified calpain II, fluorogenic peptide substrate, 30 min; inhibition, % at 16 µM; hit rate 0.37% among 220,000; AID 1236;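 active = inhibition above about 50%, limit read from the data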
Rad51 HR inh: Rad51 (human) homologous recombination inhibition; Q06609; hRad51 DNA strand exchange, fluorescence dequenching; inhibition, % at 10 µM; hit rate 0.085% among 200,000; AID 1385;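 active = inhibition above 40% at the single screening dose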;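 also: 0% = DMSO control wells and 100% = blanks with heterologous ssDNA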
Target sequence (Q06609 whole entry, looked up): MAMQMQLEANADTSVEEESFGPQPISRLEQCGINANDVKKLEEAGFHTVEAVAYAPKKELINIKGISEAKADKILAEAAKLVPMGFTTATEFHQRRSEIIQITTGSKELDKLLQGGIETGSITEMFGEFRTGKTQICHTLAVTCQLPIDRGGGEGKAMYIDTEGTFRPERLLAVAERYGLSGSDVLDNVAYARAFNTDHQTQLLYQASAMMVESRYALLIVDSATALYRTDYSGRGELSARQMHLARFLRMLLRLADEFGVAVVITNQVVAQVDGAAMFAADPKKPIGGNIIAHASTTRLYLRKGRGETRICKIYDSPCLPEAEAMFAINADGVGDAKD
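Test system: preformed human Rad51 ssDNA filaments; also added: Donor/quencher-labelled 47-bp dsDNA substrate; doses: 10 µM final, single point; times: 37 °C 15-min filament assembly, 30-min compound preincubation, 15-min exchange; detection: FRET fluorescence dequenching, excitation 485 nm, emission 520 nm; read-out basis: Fluorescence-based percent inhibition, control- and blank-normalised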
L major viab: Leishmania major promastigote growth inhibition; hit rate 9% among 200,000; inhibition, % at 10 µM; Leishmania major promastigotes, resazurin fluorescence viability; in the data active = inhibition above about 50%;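 also: promastigotes grown with compound for 44 hours at 28 °C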
PMI activator: phosphomannose isomerase (human) activation; activation factor at 20 µM; purified human PMI, coupled resazurin fluorescence, 20 min; hits give high values; 1 = vehicle control, 0 substrate-free wells; hit rate 0.005% among 190,000; P34949;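 active = activation factor of 2 or more at 20 µM, relative to plate controls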
* marks the source's active call; other numbers are inactive results; i = inactive; / = no result shown. Most compounds without a hit are left out; they make up all but 9.8% or so of the library.

SMILES	WT yeast gro inh	PMI act satM6P	m-calpain inh	Rad51 HR inh	L major viab	PMI activator
C=CCN(C(=O)c1cccc(S(=O)(=O)N2CCN(C)CC2)c1)c1nc(-c2ccccc2)cs1	59*	0.9	-59	2	0	0.9
C=CCOc1cccc(/C=N/NC(=O)CN(c2cc(Cl)ccc2OC)S(=O)(=O)c2ccc(C)c([N+](=O)[O-])c2)c1	-13	0.9	-30	4	99*	0.9
Cc1ccc(C)c(SCC(=O)Nc2nnc(-c3ccccc3)o2)c1	73*	0.9	23	/	-4	0.9
CC(C)=CC1C(C(=O)Nc2ccc(Br)cn2)C1(C)C (stereo not drawn)	27	0.9	53*	/	5	0.9
COc1ccc(-c2nn(-c3ccccc3)cc2/C=C/C(=O)OCC(=O)Nc2cccc(C#N)c2)cc1	1	0.9	-41	1	-4	0.9
COc1ccc(NCC(=O)Nc2ccc(Br)cc2F)c(OC)c1	/	/	-13	/	/	/
COc1ccc(C2=NN(C3=NN=C(N)Cc4ncnn43)C(O)(C(F)(F)F)C2)cc1 (stereo not drawn)	0	0.8	-133	56*	-5	0.8
CCCCC(=O)NC(c1cccs1)c1cc(Cl)c2cccnc2c1O (stereo not drawn)	-16	0.9	-13	-4	98*	1.2
CC(C)CCNC(=S)Nc1ccccn1	46	0.9	12	0	68*	0.8
Cc1cccc(C(=O)Oc2ccccc2/C=N/NC(=O)c2ccc(NC(=O)C(C)(C)C)cc2)c1	11	1	-77	-6	23	1
OC(COCc1ccccc1)CN1CCN(c2ccccc2F)CC1 (stereo not drawn)	-19	1	-23	-4	52*	1
O=C(COc1ccc(Br)cc1CNCCCN1CCOCC1)Nc1ccccc1	-13	1.1	-14	3	91*	1.1
CCOc1ccc(NC(=O)CC2C(=O)N(CC)C(=S)N2NC(=O)c2ccncc2)cc1 (stereo not drawn)	/	/	-24	9	/	/
Cc1ccc(C(=O)Nc2ccc(S(=O)(=O)N3CCCC3)cc2)s1	-6	1	-5	5	8	1
OCCC1CN(C2CCN(c3ccccc3F)CC2)CCN1Cc1ccccc1 (stereo not drawn)	-10	0.8	-34	-28	80*	0.8
Nc1nc(NCCCN2CCOCC2)nc(Nc2ccc(Cl)cc2)c1[N+](=O)[O-]	/	/	-6	/	/	/
CC(C)(C)NC(=O)CSc1nc2ccc(NC(=O)CSc3nnc(N)s3)cc2s1	-15	0.9	-17	2	71*	0.9
COc1cc(C(=O)O/N=C(\N)c2ccncc2)cc(OC)c1OC	-3	1.1	-3	-2	82*	1
C=CCc1cccc(CNc2ccc(Br)cc2)c1O	46	0.9	14	6	1	0.8
COc1ccc(C(C(=O)NCC2CCCO2)N(C(=O)CNC(=O)c2cccs2)c2ccc(C(C)=O)cc2)cc1OC (stereo not drawn)	6	1	-26	6	-2	0.9
COc1ccc(NC(=O)CCC(=O)N(Cc2ccc(OC)c(OC)c2)c2nccs2)cc1	-1	0.9	0	/	54*	0.8
COc1cc(C)c(NC(=S)Nc2ccc(Cl)c(Cl)c2)cc1OC	80*	0.7	6	-4	11	0.7
O=NN(CCc1ccncc1)c1ccc(OCc2ccccc2)cc1	-36	1	21	1	86*	1.1
Cc1ccc(N=Cc2ccc(N(C)C)cc2)cc1	-15	0.9	19	-5	-2	1
Cc1c(-c2cccc(NC(=O)c3cccs3)c2)nc2ncccn12	-23	1.1	-481	0	75*	1
SMILES	WT yeast gro inh	PMI act satM6P	m-calpain inh	Rad51 HR inh	L major viab	PMI activator
CCc1ccc(NC(=S)N(Cc2cccc(Br)c2)CC2CCC(C(=O)O)CC2)cc1 (stereo not drawn)	48	1	-27	-31	2	1
O=C(Nc1ccc(CN2CCOCC2)cc1)c1ccc(-c2ccc(Cl)cc2Cl)o1	83	0.9	-103	-7	74*	0.9
CC(C)C1Cc2c(sc3[nH]c(=S)n(Cc4ccccc4)c(=O)c23)CO1 (stereo not drawn)	61*	1	-43	/	8	0.9
CCO[C@H]1OC(C(=O)Nc2ccccc2)=C[C@@H](c2csc3ccccc23)[C@@H]1CCCO	72*	0.7	16	-6	58*	0.8
CN1/C(=C/c2cc[n+](C)c3ccccc23)C=Cc2ccccc21	91*	0.4	38	31	101*	0.3
CCc1cc(-c2n[nH]c(=S)n2-c2ccccc2C)cs1	60*	1	-54	/	-4	0.9
COC(=O)c1cc2occc2n1Cc1ccc(Cl)cc1	35	0.9	-21	-6	56*	0.9
COC(=O)c1ccccc1S(=O)(=O)N(CCCN1CCOCC1)Cc1cccs1	0	1.1	11	0	15	1
O=C(COc1cccc(-n2cnnn2)c1)NC1CCCCC1	6	1	-3	0	-4	1
CC(C)CNC(=O)c1cccc(NC(=O)C(C)C)c1	3	0.8	2	3	-5	0.7
O=C(c1cccs1)N(Cc1ccco1)c1nc(-c2ccc(F)cc2)cs1	9	0.9	-20	0	2	0.9
Cc1nnc(SCc2nnc(-c3cccs3)o2)s1	-5	1	-9	-2	-8	1
C=CCNc1nc(Nc2ccc([N+](=O)[O-])cc2)nc(OC)n1	0	0.9	-21	-27	42	0.9
Cc1cc(=O)[nH]c(=S)n1-c1ccccc1	9	0.9	-23	3	-3	0.9
COCCN(CCOC)C(=O)COC(=O)c1ccc(Cl)c(S(=O)(=O)N(C)c2ccccc2)c1	-2	1	2	9	-4	1
COC(=O)c1ccc(-n2nnnc2SCC(=O)Nc2ccccc2C(=O)OC)cc1	0	0.9	-9	/	-3	1
Cc1ccc(NC(=S)NCCC(c2ccccc2)c2ccccc2)c(C)c1	65*	0.8	6	-6	66*	0.8
CCCS(=O)(=O)N1CCN(Cc2ccc3c(c2)c2ccccc2n3CC)CC1	26	1	-9	/	71*	1
Cc1c(C#N)c(N=CN(C)C)c(C(=O)c2ccc(Br)cc2)n1-c1ccccc1	-7	1.1	5	3	100*	1.1
NC(=O)CN(c1ccc([N+](=O)[O-])cc1)S(=O)(=O)c1ccccc1	-13	/	-11	10	-3	/
O=C(c1cc2ccccc2o1)N1CCC(N2CCC(C(=O)N3CCCC3)CC2)CC1	28	0.9	25	/	50*	1
CCOC(=O)c1sc2nc(C)nc(N3CCCCC3C)c2c1C (stereo not drawn)	47	1	8	2	28	1
c1ccc2c(C3=NNC(=NC4CC4)SC3)c[nH]c2c1	-3	0.7	27	-4	97*	0.7
Cc1ccc(S(=O)(=O)N2CCCCC2)cc1NC(=O)COC(=O)c1ccc2c(c1)OCO2	13	0.9	56*	17	-1	0.7
COc1ccc2cc(CN(C(=O)Nc3ccccc3OC)C3CCCC3)c(=O)[nH]c2c1	3	0.8	-7	0	53*	0.9
Oc1[nH]c(=S)sc1C=C1N=c2ccccc2=N1	/	/	-4	-3	/	/

High-throughput results deposited in PubChem BioAssay by several laboratories.
